Measured values collected from several papers.
Compare with care: the assays were run in different laboratories.
Medium: plasma

| Compound | system | conditions | Cmax |
| --- | --- | --- | --- |
| Cl.Clc1ccc2c(c1)nc(N1CCNCC1)n2Cc1ccccc1 | rat | oral, 5 mg/kg | 800 nM |
| Oc1c(Br)cc(Cl)c2cccnc12 | Sprague-Dawley rat | oral, 20 mg/kg | 1700 ng/mL |
| CCc1cc(C(=O)NC)c2nccc(N3CCc4c(cc(Cn5ccnc5)cc4-c4cn(C)nc4C(F)(F)F)C3=O)c2c1 | male Sprague-Dawley rat | oral, 50 mg/kg, single dose | 6170 ng/mL |
| COc1cc2c3c(n(CCCN4CCOCC4)c(=O)c2cc1OC)-c1cc2c(cc1C3=O)OCO2 | female Fischer 344 rat | intravenous, 24 mg/m², single dose | 568 ng/mL |
| COc1nc(-c2cc(C)c(N[C@@H](C)c3cc(F)cc(F)c3)nn2)ccc1-n1cnc(C)c1 | male Sprague-Dawley rat | intravenous, 1 mg/kg, single dose | 3570 ng/mL |
| C=CC(=O)N1CC2CC(n3nc(-c4ccc(C(=O)Nc5ccccn5)cc4)c4c(N)ncnc43)CC2C1 (centres unmarked) | male Wistar rat | oral, 30 mg/kg | 1260 ng/mL |
| CCOC(=O)[C@@]12C[C@@H]1[C@@H](n1ccc3c(NC)nc(C#Cc4ccc(Cl)s4)nc31)[C@H](O)[C@@H]2O | male Sprague-Dawley rat | oral, 3 mg/kg | 67.1 ng/mL |
| COCc1nn(Cc2ccc(Cn3ccccc3=O)cc2)cc1C(=O)NCc1c(C#N)ccc(OC)c1F | male Sprague-Dawley rat | oral, 10 mg/kg | 360 ng/mL |
| Cc1c(-c2ccccc2)cccc1N1C(=O)c2cc(CN[C@H](C(=O)O)C(C)O)c(OCc3cccc(C#N)c3)cc2C1=O (some centres unmarked) | Sprague-Dawley rat | intravenous, 5 mg/kg | 4350 ng/mL |
| O=C(Nc1cc(F)c(F)c(F)c1)c1ccc(F)c(S(=O)(=O)NCc2cccc(B(O)O)c2)c1 | male Sprague-Dawley rat | oral, 20 mg/kg | 46.3 ng/mL |
| CNCc1cc(-c2ccccc2F)n(S(=O)(=O)c2cccnc2)c1 | Sprague-Dawley rat | oral, 10 mg/kg | 245 ng/mL |
| CC(C)(C)C[C@H]1N[C@@H](C(=O)NCC[C@H](O)CO)[C@H](c2cccc(Cl)c2)[C@@]12C(=O)Nc1cc(Cl)c(F)cc12 | rat | oral, 25 mg/kg | 6400 nM |
| COCCOC(=O)C1=C(C)NC(C)=C(C(=O)OC(C)C)C1c1cccc([N+](=O)[O-])c1 (centres unmarked) | male Sprague-Dawley rat | oral, 12 mg/kg | 85 ng/mL |
| CCc1nc(C(N)=O)c(Nc2ccc(N3CCC(N4CCN(C)CC4)CC3)c(OC)c2)nc1NC1CCOCC1 | male Sprague-Dawley rat | oral, 10 mg/kg | 341 ng/mL |
| COc1ccc2c(Cc3ccccc3F)c3n(c(=O)c2c1OC)CCc1cc2c(cc1-3)OCO2 | rat | oral, 5 mg/kg | 310 ng/mL |
| N#Cc1[nH]nnc1-c1cc(Cl)cc(/C=C/c2cccc(C(F)(F)F)c2)c1 | male Sprague-Dawley rat | oral, 10 mg/kg | 2670 ng/mL |
| CCNC(=O)c1nc(-c2ccc3[nH]c(-c4nc(C)no4)cc3c2)c(C)[nH]1 | Sprague-Dawley rat | oral, 10 mg/kg, suspension | 2600 nM |
